Measurements from different studies.
Target: Ephrin type-A receptor 5 (EPHA5, Homo sapiens, UniProt P54756)

`COc1ncc2cc3ccccc3nc2c1C#N` gave a remaining binding of 99% (cell-free assay; competition with immobilised ligand; 5 µM).
`CN(c1nccc(-c2cnn3ncccc23)n1)C1CC1` gave a remaining binding of 100% (binding; 1 µM).
With `CNC(=O)[C@@H]1CC[C@@H](n2c(-c3ccc4cnccc4c3)nc3ccc(C(=O)NCc4cccc(C(N)=O)c4)cc32)C1` the remaining binding was 100% (binding; competition with immobilised ligand; 1 µM).
With `CC1CCCN1c1nccc(-c2cnn3ncccc23)n1` (centres unmarked) the remaining binding was 100% (binding; 1 µM).
`CNC(=O)Nc1ccc2c(c1)[C@@]1(CC2)OC(=O)N(CC(=O)N(Cc2ccc(F)cc2)[C@@H](C)C(F)(F)F)C1=O` has a remaining binding of 94% (cell-free assay; competition with immobilised ligand; 1 µM).
`O=C(c1ccc(Nc2ncc(Cl)c(-c3ccc(Cl)s3)n2)cc1)N1CCC(N2CCCC2)CC1` has a remaining binding of 98% (binding; competition with immobilised ligand; 1 µM).
`Nc1ncc2c(n1)-c1c([nH]c3ccc(C#CC4CC4)cc13)CCCC2` has a remaining binding of 97% (binding; competition with immobilised ligand; 1 µM).
`COc1cccc(CNC(=O)c2nc3scc(COCc4ccc(C(=O)O)cc4)c3c(=O)[nH]2)c1` has a remaining binding of 98.5% (cell-free assay; competition with immobilised ligand; 1 µM).
With `Cc1cnc(Nc2ccc(C(=O)N3CCC(N4CCCC4)CC3)cc2)nc1-c1cc2ccccc2s1` the remaining binding was 74% (binding; competition with immobilised ligand; 1 µM).
`COc1ccnn2ncc(-c3ccnc(N(C)C)n3)c12` has a remaining binding of 100% (binding; 1 µM).
For `CC(=O)Nc1c(C(C)=O)c(=O)n(C)c2nc(-c3ccc(Cl)cc3Cl)c(-c3ccc(Cl)cc3)cc12`, the remaining binding was 100% (cell-free assay; competition with immobilised ligand; 1 µM).
The remaining binding of `N[C@@H]1CCN(c2nccc(-c3cnn4ncccc34)n2)C1` is reported as 100% (binding; 1 µM).
`FC(F)(F)Oc1cccc(-c2cnc3ccc(-c4ccncc4)nn23)c1` has a remaining binding of 90% (cell-free assay; competition with immobilised ligand; 5 µM).
For `CC1=C(C#N)C(c2ccc3c(c2)c(NC(=O)c2ccccc2C)nn3C)C(C#N)=C(C)N1`, the remaining binding was 77% (cell-free assay; competition with immobilised ligand; 1 µM).
The remaining binding of `CN(C)c1nccc(-c2cnn3ncccc23)n1` is reported as 100% (binding; 1 µM).
`O=C(NCCCN1CCOCC1)c1ccc(Nc2ncc(Cl)c(-c3ccc(Cl)s3)n2)cc1` gave a remaining binding of 99% (binding; competition with immobilised ligand; 1 µM).
The remaining binding of `CNCc1ccccc1-c1csc([C@@H](C)Nc2nc(C)nc3cc(OC)c(OC)cc23)c1` is reported as 88% (cell-free assay; competition with immobilised ligand; 1 µM).
The remaining binding of `CN(CCCC(F)(F)F)c1nccc(-c2cnn3ncccc23)n1` is reported as 100% (binding; 1 µM).
`CC1=C(C#N)[C@@H](c2ccc3[nH]nc(C)c3c2)C(C#N)=C(c2ccc(Cl)cc2)N1` has a remaining binding of 100% (cell-free assay; competition with immobilised ligand; 1 µM).
With `O=C(NCC1CCOCC1)c1n[nH]cc1NC(=O)c1c(F)cccc1F` the remaining binding was 100% (binding; competition with immobilised ligand; 1 µM).
